# Key:
# [1] = test system: Serum TSH; test: Levothyroxine dose for TSH suppression in thyroid cancer; format: in vivo, Indian thyroid cancer patients
# How it was run: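 Follow-up visits of treated thyroid cancer outpatients were evaluated prospectively, recording age, sex, weight, initial ATA risk category, serum TSH and prescribed levothyroxine. Visits with suppressed TSH were selected and dose per kg body weight calculated. Mean, median, range and lowest dose/kg were derived.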
# [2] = test system: Serum TSH; details: ref the guidelines; cited from earlier work
smiles,measurement,setting,value
N[C@@H](Cc1cc(I)c(Oc2cc(I)c(O)c(I)c2)c(I)c1)C(=O)O [Levothyroxine],patients receiving more than 2ug/kg in excess TSH suppression,"[1]; 14 patients, TSH 0.01-0.09 mIU/L",44%
same,patients with suppressed TSH values with less than 2ug/kg dose,[1]; 16 patients,50%
same,mean suppressive dose,"[1]; 36 patients, 90 follow-ups with suppressed TSH, SD 0.49",2.21 ug/kg body weight
same,maximum dose,[1]; in vivo,3.33 µg/kg
same,minimum dose required to keep the patient in suppression,[1]; in vivo,1.29 µg/kg
same,dose required for long-term TSH suppression,[2],2.2-2.7 ug/kg body weight

# Reference: PMC10798254 (Indian Journal of Nuclear Medicine : IJNM : The Official …, 2023)
